Measured values of several laboratories.
Each line is one published result; the experiments were not run side by side.
Target: Vascular endothelial growth factor receptor 1 (FLT1, Homo sapiens, UniProt P17948)

SMILES	effect on	mode	technique	concentration	endpoint	result
O=C1C=C(Nc2ccc(OCc3cn(Cc4ccc(Cl)c(Cl)c4)nn3)cc2)C(=O)c2ccccc21	enzyme activity	inhibitor	radiometric	10 µM	inhibition	-38%
CO[C@@H]1[C@H](N(C)C(=O)c2ccccc2)C[C@H]2O[C@]1(C)n1c3ccccc3c3c4c(c5c6ccccc6n2c5c31)C(=O)NC4	enzyme activity	inhibitor		1 µM	inhibition	57%
CC(C)S(=O)(=O)c1ccc2nccc(Nc3ccc4sc(C5CCCC5)nc4c3)c2c1	enzyme activity	inhibitor		1 µM	activity vs control	107%
CN1CCN(C(=O)c2ccc(NC(=O)Nc3ccc(N(C)c4ccnc(Nc5ccc(CS(C)(=O)=O)cc5)n4)cc3)cc2)CC1	binding		competition with immobilised ligand	1 µM	remaining binding	0.4%
C=CC(=O)N1CCC[C@@H](n2nc(-c3ccc(Oc4ccccc4)cc3)c3c(N)ncnc32)C1	enzyme activity	inhibitor		1 µM	inhibition	33%
C[C@H]1CC[C@H](n2c3cnccc3c3cnc(Nc4ccc5c(n4)CCN(C(=O)CO)C5)nc32)CC1	cell-free assay		competition with immobilised ligand	1 µM	remaining binding	93%
C1=C/COCc2cc(ccc2OCCN2CCCC2)Nc2nccc(n2)-c2cccc(c2)COC/1	binding			0.1 µM	remaining binding	64%
CCCCC(=O)Nc1ccc(-c2ccc3ncn(CCC)c(=O)c3c2)cn1	binding		competition with immobilised ligand	0.5 µM	remaining binding	98%
